This is an account of results in PMC12808237 (Nature Communications, 2025).

For test [1], the system named is MITF-dependent target genes. The conditions noted are these: cited from earlier work.
For a further test, the system named is melanoma cell lines. The settings on record: cited from earlier work.
Test [2] deals with T1, MITF(217-296) (Homo sapiens, UniProt O75030).
T1 sequence (O75030 217-296 isoform O75030-9): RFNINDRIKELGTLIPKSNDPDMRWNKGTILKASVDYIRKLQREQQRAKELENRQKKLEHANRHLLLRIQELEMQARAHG
Nature of the test: Protein-observed NMR titration. It counts as binding.

Test [3] deals with T1, MITF(217-296). In words: 19F NMR reporter assay. It counts as binding. In general terms: Reporter assays use an easily measured gene product as a stand-in for the process of interest.
Test [4] deals with T2, MITF(180-296) (Homo sapiens, UniProt O75030).
T2 sequence (O75030 287-403): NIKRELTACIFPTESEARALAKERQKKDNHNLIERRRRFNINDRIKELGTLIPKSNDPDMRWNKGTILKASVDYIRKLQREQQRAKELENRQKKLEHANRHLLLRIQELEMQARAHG
In words: Surface plasmon resonance. It counts as binding. The conditions noted are these: 25 °C. The procedure, abridged:
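MITF(180-296), biotinylated via C-terminal Avi-tag, was captured on a streptavidin chip at 6 µg mL-1 to ~3000 RU. Run at 25 °C in 25 mM Tris-HCl pH 7.5, 150 mM NaCl, 0.05% Tween 20, 3 mM EDTA, 0.5 mM TCEP, 10 mM L-arginine, 3% DMSO. Test compound was injected as a 2- or 3-fold series at 60 µL min-1 (60 s association, 150 s dissociation). Double-referenced data were fitted globally to a 1:1 model for kon, koff and KD.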

Test [5] concerns the target T3, MITF(180-296) (Homo sapiens, UniProt O75030).
T3 sequence (O75030 300-403 limits assumed): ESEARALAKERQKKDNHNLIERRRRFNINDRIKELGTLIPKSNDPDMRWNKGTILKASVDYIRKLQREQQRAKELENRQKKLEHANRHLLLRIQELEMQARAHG
In words: Isothermal titration calorimetry. The conditions noted are these: 25 °C, n = 2, mean ± SD. It counts as binding. The procedure, abridged:
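Run at 25 °C in high-feedback mode. Buffer: 25 mM Tris-HCl pH 7.5, 150 mM NaCl, 10 mM L-arginine, 3 mM EDTA, 0.5 mM TCEP. Cell held 12 µM purified dimeric wild-type avi-tagged MITF(180-296), dialysed twice at 4 °C, with 2% DMSO. Syringe held 182–220 µM test compound diluted from DMSO. Duplicates were fitted with automatic baseline/integration; reported as mean ± SD.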
In general terms: In ITC the heat of successive injections is recorded.

The target in another test is MYC/MAX (Homo sapiens, UniProt P01106+P61244). Nature of the test: NMR chemical shift perturbation. It counts as binding.
Chain of MYC/MAX (P01106 368-449): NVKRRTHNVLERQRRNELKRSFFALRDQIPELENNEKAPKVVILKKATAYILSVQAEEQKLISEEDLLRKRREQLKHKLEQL
Chain of MYC/MAX (P61244 22-102): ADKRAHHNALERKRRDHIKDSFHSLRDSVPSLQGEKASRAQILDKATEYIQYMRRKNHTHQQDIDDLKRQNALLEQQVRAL
Test [6] deals with T3, MITF(180-296). In words: Nano differential scanning fluorimetry. The settings on record: nanoDSF, compound at 50 μM. It counts as binding. In outline: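 Wild-type MITF(180-296) was spun 16,000 × g, 10 min, 4 °C, then used at 0.3 mg mL-1 final in 50 mM HEPES pH 8, 300 mM NaCl, 5% glycerol, 1 mM TCEP. Test compound 50 μM final, 3% DMSO; DMSO for apo. Shaken 30 min at RT and re-spun. Heated 20–95 °C at 0.5 °C min-1; 280 nm excitation, 330/350 nm emission. Duplicates.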
On the technique in general: Differential scanning fluorimetry follows unfolding on heating by fluorescence.

Another test deals with MITF(180-296) A264C. Nature of the test: ITC with MITF variant A264C. The conditions noted are these: 25 °C. It counts as binding, human.
Another test has as its system MITF(180-296) R263A. In words: ITC with MITF variant R263A. It counts as binding, human. The settings on record: 25 °C.
The test system of the next test is MITF(180-296) Q261A. Nature of the test: ITC with MITF variant Q261A. It counts as binding, human. The conditions noted are these: 25 °C.
Setting [7] is: KD (MITF NMR KD), protein-observed NMR titration.
Setting [8] is: SPR KD,eq, equilibrium affinity.

Turning to `NS(=O)(=O)c1ccc(NC2=CC(=O)c3ccccc3C2=O)cc1` [ML329], the “effect on MITF-dependent target genes” value in [1] is recorded as “induce downregulation of a subset of MITF-dependent target genes”. The “effect on survival of melanoma cell lines” value with melanoma cell lines is on record as “negatively impact survival of melanoma cell lines”.

The term Kd denotes the equilibrium constant for the complex coming apart. With `O=C(O)c1cc2cc(F)ccc2n1-c1ccc(F)cc1` [compound 1], the Kd on MITF(217-296) [2] (KD, protein-observed NMR titrations) stood at 1000 µM.

`O=C(O)c1[nH]c2ccc(Cl)cc2c1-c1ccccc1` [compound 3]: the Kd at MITF(217-296) [2] (setting [7]) was determined as 327 µM. For the same molecule, the ligand efficiency on MITF(217-296) [3] (from NMR affinities) amounted to 0.25.

Molecule `O=C(O)c1[nH]c2ccc(Cl)cc2c1-c1ccc(F)cc1` [compound 5] yielded a Kd at MITF(217-296) [2] (setting [7]) of 104 µM.

The term Ki denotes the equilibrium dissociation constant of an inhibitor or competing ligand from its target. Higher therefore signals lower affinity. `O=C(O)c1cc2ccc(C#CC3(O)CCCCC3)cc2n1-c1ccccc1` [compound 6]: at MITF(217-296) [3], affinity was put at a Ki of 2600 nM. For the same molecule, the “improved binding affinity compared to compound 3” value at MITF(217-296) [3] (Ki of 6 versus KD of 3) is listed as > 100 fold. In addition, the Kd at MITF(180-296) [4] (setting [8]) was 8000 nM; at MYC/MAX it was > 200 µM. At MITF(180-296) [5], the “ITC KD” value is reported as “low-μM range”.

As for `Cc1cc(C#CC2(O)CCCCC2)cc2c1cc(C(=O)O)n2-c1ccccc1` [compound 7], the Kd is 4000 nM on MITF(180-296) [4] (setting [8]) and > 200 µM on MYC/MAX. For the same molecule, the “ITC KD” value on MITF(180-296) [5] is reported as “low-μM range”.

For the molecule `O=C(O)c1cc2ccc(C#CC3(O)CCCCC3)cc2n1-c1cccc(Cl)c1` [compound 8], the Kd was 1900 nM on MITF(180-296) [4] (setting [8]); 1800 nM on MITF(180-296) [4] (kinetic affinity constant (KD,kin), SPR, from kon and koff); 470 ± 170 nM on MITF(180-296) [5] (ITC KD). On MITF(180-296) [5] (ITC), the “-TΔS” value came to 12.4 ± 8.7 kJ/mol. Moreover, at MITF(180-296) [5] (ITC), the ΔG was -36.1 ± 0.88 kJ/mol. Further, the ΔH on MITF(180-296) [5] (ITC) was -49.4 ± 6.5 kJ/mol. Also, at MITF(180-296) [6], the “thermal stabilization of MITF” value was found to be 3.4 °C. Besides, the “binding to MITF variant by ITC” value in the test on MITF(180-296) A264C, in the test on MITF(180-296) R263A and in the test with MITF(180-296) Q261A was “significant disruption of binding interactions” throughout.
